Measured values: ChEMBL document CHEMBL1649517, “Effect of MexXY overexpression on ceftobiprole susceptibility in Pseudomonas aeruginosa” (2009)
Converted amounts (≈) assume the structure as drawn.

What was measured:
[1] = test system: Pseudomonas aeruginosa; experiment: Antimicrobial activity against Pseudomonas aeruginosa isolate OC14805 by broth microdilution method; format: functional
How it was run: (§1)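 Clinical P. aeruginosa isolates, baseline and posttreatment, collected in ceftobiprole phase III clinical trials. MICs were measured by CLSI broth microdilution.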

[2] = test system: Pseudomonas aeruginosa; experiment: Antimicrobial activity against Pseudomonas aeruginosa isolate OC14812 by broth microdilution method; format: functional; how it was run: as §1
[3] = test system: Pseudomonas aeruginosa; experiment: Antimicrobial activity against Pseudomonas aeruginosa isolate OC16827 by broth microdilution method; format: functional; how it was run: as §1
[4] = test system: Pseudomonas aeruginosa; experiment: Antimicrobial activity against Pseudomonas aeruginosa isolate OC16830 by broth microdilution method; format: functional; how it was run: as §1
[5] = test system: Pseudomonas aeruginosa; experiment: Antimicrobial activity against Pseudomonas aeruginosa isolate OC17349 by broth microdilution method; format: functional; how it was run: as §1
[6] = test system: Pseudomonas aeruginosa; experiment: Antimicrobial activity against Pseudomonas aeruginosa isolate OC17355 by broth microdilution method; format: functional; how it was run: as §1
[7] = test system: Pseudomonas aeruginosa; experiment: Antimicrobial activity against Pseudomonas aeruginosa isolate OC14552 by broth microdilution method; format: functional; how it was run: as §1
[8] = test system: Pseudomonas aeruginosa; experiment: Antimicrobial activity against Pseudomonas aeruginosa isolate OC14551 by broth microdilution method; format: functional; how it was run: as §1
[9] = test system: Pseudomonas aeruginosa; experiment: Antimicrobial activity against Pseudomonas aeruginosa PAO1 harboring plasmid JAK16 expressing mexXY gene by broth microdilution method; format: functional
How it was run: (§2)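 CLSI broth microdilution MIC on P. aeruginosa transformants. Plasmids (control vector pJAK16, pMexXY or cloned mexZ repressor; 200 ng) were electroporated into fresh electrocompetent cells, and transformants were selected on Mueller-Hinton plates with chloramphenicol 200 or 400 μg/ml. Cultures were kept in chloramphenicol 200 μg/ml to maintain the plasmid, with 1 mM IPTG to induce the cloned gene.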

[10] = test system: Pseudomonas aeruginosa; experiment: Antimicrobial activity against Pseudomonas aeruginosa PAO1 harboring plasmid MexXY expressing mexXY gene by broth microdilution method; format: functional; how it was run: as §2
[11] = test system: Pseudomonas aeruginosa; experiment: Antimicrobial activity against Pseudomonas aeruginosa PAO1 harboring plasmid MexZ expressing mexXY gene by broth microdilution method; format: functional; how it was run: as §2
[12] = test system: Pseudomonas aeruginosa; experiment: Antimicrobial activity against Pseudomonas aeruginosa isolate OC16827 harboring plasmid JAK16 expressing mexXY gene by broth microdilution method; format: functional; how it was run: as §2
[13] = test system: Pseudomonas aeruginosa; experiment: Antimicrobial activity against Pseudomonas aeruginosa isolate OC16827 harboring plasmid MexXY expressing mexXY gene by broth microdilution method; format: functional; how it was run: as §2
[14] = test system: Pseudomonas aeruginosa; experiment: Antimicrobial activity against Pseudomonas aeruginosa isolate OC16827 harboring plasmid MexZ expressing mexXY gene by broth microdilution method
[15] = test system: Pseudomonas aeruginosa; experiment: Antimicrobial activity against Pseudomonas aeruginosa isolate OC16830 harboring plasmid JAK16 expressing mexXY gene by broth microdilution method; format: functional; how it was run: as §2
[16] = test system: Pseudomonas aeruginosa; experiment: Antimicrobial activity against Pseudomonas aeruginosa isolate OC16830 harboring plasmid MexZ expressing mexXY gene by broth microdilution method
[17] = test system: Pseudomonas aeruginosa; experiment: Antimicrobial activity against Pseudomonas aeruginosa isolate OC14812 harboring plasmid JAK16 expressing mexXY gene by broth microdilution method; format: functional; how it was run: as §2
[18] = test system: Pseudomonas aeruginosa; experiment: Antimicrobial activity against Pseudomonas aeruginosa isolate OC14812 harboring plasmid MexZ expressing mexXY gene by broth microdilution method; format: functional; how it was run: as §2
[19] = test system: Pseudomonas aeruginosa; experiment: Antimicrobial activity against Pseudomonas aeruginosa isolate OC17355 harboring plasmid JAK16 expressing mexXY gene by broth microdilution method; format: functional; how it was run: as §2
[20] = test system: Pseudomonas aeruginosa; experiment: Antimicrobial activity against Pseudomonas aeruginosa isolate OC17355 harboring plasmid MexZ expressing mexXY gene by broth microdilution method; format: functional; how it was run: as §2
[21] = test system: Pseudomonas aeruginosa; experiment: Antimicrobial activity against Pseudomonas aeruginosa isolate OC14551 harboring plasmid JAK16 expressing mexXY gene by broth microdilution method; format: functional; how it was run: as §2
[22] = test system: Pseudomonas aeruginosa; experiment: Antimicrobial activity against Pseudomonas aeruginosa isolate OC14551 harboring plasmid MexZ expressing mexXY gene by broth microdilution method; format: functional; how it was run: as §2
[23] = test system: Pseudomonas aeruginosa; experiment: Antimicrobial activity against Pseudomonas aeruginosa isolate OC14805 on day 4 by broth microdilution method; format: functional; details: isolate OC14805, 96 h; how it was run: as §1
[24] = test system: Pseudomonas aeruginosa; experiment: Antimicrobial activity against Pseudomonas aeruginosa isolate OC14805 after 7 to 14 days by broth microdilution method; format: functional; how it was run: as §1
[25] = test system: Pseudomonas aeruginosa; experiment: Antimicrobial activity against Pseudomonas aeruginosa isolate OC14805 after > 14 days by broth microdilution method; format: functional; details: isolate OC14805, 336 h; how it was run: as §1
[26] = test system: Pseudomonas aeruginosa; experiment: Antimicrobial activity against Pseudomonas aeruginosa isolate OC16827 on day 14 by broth microdilution method; format: functional; details: isolate OC16827, 336 h; how it was run: as §1
[27] = test system: Pseudomonas aeruginosa; experiment: Antimicrobial activity against Pseudomonas aeruginosa isolate OC17349 on day 4 by broth microdilution method; format: functional; details: isolate OC17349, 96 h; how it was run: as §1
[28] = test system: Pseudomonas aeruginosa; experiment: Antimicrobial activity against Pseudomonas aeruginosa isolate OC16827 after end of treatment by broth microdilution method; format: functional; how it was run: as §1
[29] = test system: Pseudomonas aeruginosa; experiment: Antimicrobial activity against Pseudomonas aeruginosa isolate OC17349 after end of treatment by broth microdilution method; format: functional; how it was run: as §1
[30] = test system: Pseudomonas aeruginosa; experiment: Antimicrobial activity against Pseudomonas aeruginosa isolate OC17349 after 7 to 14 days by broth microdilution method; format: functional; how it was run: as §1
[31] = test system: Pseudomonas aeruginosa; experiment: Antimicrobial activity against Pseudomonas aeruginosa isolate OC14552 on day 4 by broth microdilution method; format: functional; details: isolate OC14552, 96 h; how it was run: as §1
[32] = test system: Pseudomonas aeruginosa; experiment: Antimicrobial activity against Pseudomonas aeruginosa isolate OC14551 on day 8 by broth microdilution method; details: isolate OC14551, 192 h

Molecule: CO/N=C(\C(=O)N[C@@H]1C(=O)N2C(C(=O)[O-])=C(C[N+]3(C)CCCC3)CS[C@H]12)c1csc(N)n1
- MIC [1]: 2 µg/mL (≈ 4.16 µM)
- MIC [2]: 8 µg/mL (≈ 16.6 µM)
- MIC [3]: 2 µg/mL (≈ 4.16 µM)
- MIC [4]: 8 µg/mL (≈ 16.6 µM)
- MIC [5]: 4 µg/mL (≈ 8.32 µM)
- MIC [6]: 8 µg/mL (≈ 16.6 µM)
- MIC [7]: 4 µg/mL (≈ 8.32 µM)
- MIC [8]: 8 µg/mL (≈ 16.6 µM)
- MIC [9]: 2 µg/mL (≈ 4.16 µM)
- MIC [10]: 8 µg/mL (≈ 16.6 µM)
- MIC [11]: 1 µg/mL (≈ 2.08 µM)
- MIC [12]: 2 µg/mL (≈ 4.16 µM)
- MIC [13]: 8 µg/mL (≈ 16.6 µM)
- MIC [14]: 2 µg/mL (≈ 4.16 µM)
- MIC [15]: 8 µg/mL (≈ 16.6 µM)
- MIC [16]: 4 µg/mL (≈ 8.32 µM)
- MIC [17]: 8 µg/mL (≈ 16.6 µM)
- MIC [18]: 2 µg/mL (≈ 4.16 µM)
- MIC [19]: 8 µg/mL (≈ 16.6 µM)
- MIC [20]: 2 µg/mL (≈ 4.16 µM)
- MIC [21]: 16 µg/mL (≈ 33.3 µM)
- MIC [22]: 4 µg/mL (≈ 8.32 µM)

Molecule: CC(C)(O/N=C(\C(=O)N[C@@H]1C(=O)N2C(C(=O)[O-])=C(C[n+]3ccccc3)CS[C@H]12)c1csc(N)n1)C(=O)O [CEFTAZIDIME]
- MIC [1]: 2 µg/mL (≈ 3.66 µM)
- MIC [2]: 4 µg/mL (≈ 7.32 µM)
- MIC [3]: 2 µg/mL (≈ 3.66 µM)
- MIC [4]: 2 µg/mL (≈ 3.66 µM)
- MIC [5]: 4 µg/mL (≈ 7.32 µM)
- MIC [6]: 4 µg/mL (≈ 7.32 µM)
- MIC [7]: 4 µg/mL (≈ 7.32 µM)
- MIC [8]: 4 µg/mL (≈ 7.32 µM)
- MIC [9]: 2 µg/mL (≈ 3.66 µM)
- MIC [10]: 1 µg/mL (≈ 1.83 µM)
- MIC [11]: 1 µg/mL (≈ 1.83 µM)
- MIC [12]: 2 µg/mL (≈ 3.66 µM)
- MIC [13]: 2 µg/mL (≈ 3.66 µM)
- MIC [14]: 2 µg/mL (≈ 3.66 µM)
- MIC [15]: 2 µg/mL (≈ 3.66 µM)
- MIC [16]: 2 µg/mL (≈ 3.66 µM)
- MIC [17]: 4 µg/mL (≈ 7.32 µM)
- MIC [18]: 4 µg/mL (≈ 7.32 µM)
- MIC [19]: 4 µg/mL (≈ 7.32 µM)
- MIC [20]: 4 µg/mL (≈ 7.32 µM)
- MIC [21]: 4 µg/mL (≈ 7.32 µM)
- MIC [22]: 4 µg/mL (≈ 7.32 µM)

Molecule: Nc1nc(/C(=N/O)C(=O)N[C@@H]2C(=O)N3C(C(=O)O)=C(/C=C4\CCN([C@@H]5CCNC5)C4=O)CS[C@H]23)ns1 [CEFTOBIPROLE]
- MIC [23]: 4 µg/mL (≈ 7.48 µM)
- MIC [24]: 16 µg/mL (≈ 29.9 µM)
- MIC [25]: 16 µg/mL (≈ 29.9 µM)
- MIC [26]: 16 µg/mL (≈ 29.9 µM)
- MIC [27]: 16 µg/mL (≈ 29.9 µM)
- MIC [28]: 16 µg/mL (≈ 29.9 µM)
- MIC [29]: 16 µg/mL (≈ 29.9 µM)
- MIC [30]: 16 µg/mL (≈ 29.9 µM)
- MIC [31]: 4 µg/mL (≈ 7.48 µM)
- MIC [1]: 2 µg/mL (≈ 3.74 µM)
- MIC [2]: 16 µg/mL (≈ 29.9 µM)
- MIC [3]: 4 µg/mL (≈ 7.48 µM)
- MIC [4]: 16 µg/mL (≈ 29.9 µM)
- MIC [5]: 4 µg/mL (≈ 7.48 µM)
- MIC [6]: 16 µg/mL (≈ 29.9 µM)
- MIC [7]: 4 µg/mL (≈ 7.48 µM)
- MIC [8]: 16 µg/mL (≈ 29.9 µM)
- MIC [9]: 4 µg/mL (≈ 7.48 µM)
- MIC [10]: 32 µg/mL (≈ 59.9 µM)
- MIC [11]: 1 µg/mL (≈ 1.87 µM)
- MIC [12]: 4 µg/mL (≈ 7.48 µM)
- MIC [13]: 16 µg/mL (≈ 29.9 µM)
- MIC [14]: 1 µg/mL (≈ 1.87 µM)
- MIC [15]: 16 µg/mL (≈ 29.9 µM)
- MIC [16]: 1 µg/mL (≈ 1.87 µM)
- MIC [17]: 16 µg/mL (≈ 29.9 µM)
- MIC [18]: 2 µg/mL (≈ 3.74 µM)
- MIC [19]: 8 µg/mL (≈ 15 µM)
- MIC [20]: 2 µg/mL (≈ 3.74 µM)
- MIC [21]: 16 µg/mL (≈ 29.9 µM)
- MIC [22]: 4 µg/mL (≈ 7.48 µM)
- MIC [32]: 16 µg/mL (≈ 29.9 µM)

Molecule: O=C(O)c1cn(C2CC2)c2cc(N3CCNCC3)c(F)cc2c1=O [CIPROFLOXACIN]
- MIC [2]: 1 µg/mL (≈ 3.02 µM)
- MIC [5]: 4 µg/mL (≈ 12.1 µM)
- MIC [6]: 4 µg/mL (≈ 12.1 µM)
- MIC [7]: 0.12 µg/mL (≈ 0.362 µM)
- MIC [10]: 1 µg/mL (≈ 3.02 µM)
- MIC [11]: 0.12 µg/mL (≈ 0.362 µM)
- MIC [14]: 0.12 µg/mL (≈ 0.362 µM)
- MIC [16]: 0.12 µg/mL (≈ 0.362 µM)
- MIC [17]: 1 µg/mL (≈ 3.02 µM)
- MIC [19]: 4 µg/mL (≈ 12.1 µM)
- MIC [20]: 1 µg/mL (≈ 3.02 µM)

Molecule: GENTAMICIN
- MIC [1]: 2 µg/mL
- MIC [2]: 8 µg/mL
- MIC [3]: 4 µg/mL
- MIC [4]: 8 µg/mL
- MIC [5]: 4 µg/mL
- MIC [6]: 4 µg/mL
- MIC [7]: 4 µg/mL
- MIC [8]: 4 µg/mL
- MIC [9]: 4 µg/mL
- MIC [11]: 0.25 µg/mL
- MIC [12]: 4 µg/mL
- MIC [15]: 8 µg/mL
- MIC [17]: 8 µg/mL
- MIC [18]: 2 µg/mL
- MIC [19]: 16 µg/mL
- MIC [20]: 0.25 µg/mL
- MIC [21]: 8 µg/mL
- MIC [22]: 4 µg/mL
